Most compounds without a hit are left out; they make up all but 2.5% or so of the library.
SENP8 block-1: SENP8 protease inhibition. inhibition, % at 10 µM. 330,000 tested, 1.2% active. AID 2540. purified SENP8, Z-RLRGG-aminoluciferin cleavage, luminescence; in the data active means inhibition above about 50%
SENP1 inh: blocks the human SENP1 SUMO protease catalytic domain; Q9P0U3; recombinant SENP1 catalytic domain, CyPet-SUMO1-YPet FRET cleavage; inhibition, % at 10 µM; 360,000 tested, 0.21% active; AID 624204;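 active means inhibition at least 30% at 10 µM, raw YFP signal under a set limit, fluorescence ratio 0.5 to 1.5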;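 further: 0% = enzyme with DMSO and 100% = no enzyme wells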
Target sequence (Q9P0U3 419-644 limits assumed): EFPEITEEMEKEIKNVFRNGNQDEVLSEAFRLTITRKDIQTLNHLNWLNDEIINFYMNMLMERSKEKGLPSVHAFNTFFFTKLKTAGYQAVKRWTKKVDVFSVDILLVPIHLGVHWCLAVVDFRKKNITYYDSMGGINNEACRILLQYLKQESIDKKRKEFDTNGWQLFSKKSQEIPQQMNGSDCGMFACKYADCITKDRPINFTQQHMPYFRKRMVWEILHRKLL
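Compound: 10 µM single point, 0.5% DMSO; Test system: hSENP1 catalytic domain, recombinant; Timing: 50 min reaction at room temperature; Technique: FRET, CFP and YFP emission; Control set: no-enzyme wells low, DMSO-plus-enzyme wells high control.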
SENP7 inh: SENP7 protease inhibition | Q9BQF6 | recombinant SENP7, Z-RLRGG-aminoluciferin luminescence, 40 min | inhibition, % at 5 µM | 330,000 tested, 1.5% active | AID 434973;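 active means inhibition above about 50% at the single test dose, limit read from the data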;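 further: plate controls were DMSO with enzyme for no effect and no enzyme buffer wells for full effect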
Target sequence (Q9BQF6 706-1050 limits assumed): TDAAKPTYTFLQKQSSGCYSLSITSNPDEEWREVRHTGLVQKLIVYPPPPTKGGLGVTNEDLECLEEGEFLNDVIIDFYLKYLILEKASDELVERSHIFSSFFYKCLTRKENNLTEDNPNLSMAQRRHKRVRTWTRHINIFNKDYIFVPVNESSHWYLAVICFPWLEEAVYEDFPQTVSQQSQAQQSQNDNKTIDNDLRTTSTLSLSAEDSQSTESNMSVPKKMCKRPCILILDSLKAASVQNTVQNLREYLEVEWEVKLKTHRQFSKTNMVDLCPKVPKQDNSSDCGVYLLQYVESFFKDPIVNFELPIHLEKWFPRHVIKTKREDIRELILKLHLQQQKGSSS
SENP6 block: inhibitors of human SENP6 protease; Q9GZR1; Recombinant SENP6 catalytic domain, aminoluciferin luminescence; inhibition, % at 10 µM; 330,000 tested, 1.8% active; AID 2599;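 active means inhibition above about 50% at the single tested dose, limit read from the data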;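 further: plate controls were DMSO wells with enzyme for no effect and DMSO wells lacking enzyme for full effect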
SENP8 block-2: blocks human SENP8 cleavage of Nedd8 substrate; Q96LD8; recombinant SENP8, Nedd8 substrate fluorescence; inhibition, % at 20 µM; 360,000 tested, 0.64% active; AID 602440; in the data active means inhibition mostly above about 40%, no sharp cut-off; inactive means mostly below about 27%
SENP8 conf: confirmation of human SENP8 protease inhibitors; inhibition, % at 12.5 µM; Recombinant SENP8, Z-RLRGG-aminoluciferin luminescence, 60 min; 6,200 tested, 40% active; shares compounds with SENP7 inh;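 active means mean inhibition across replicates above about 50%, limit read from the data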
SENP6 conf: confirmation of human SENP6 protease inhibitors | shares compounds with SENP7 inh | inhibition, % at 12.5 µM | recombinant SENP6, Z-RLRGG-aminoluciferin luminescence | 6,200 tested, 58% active
SENP7 conf: confirmation of human SENP7 protease inhibitors; shares compounds with SENP7 inh; 6,200 tested, 69% active; recombinant SENP7, Z-RLRGG-aminoluciferin luminescence, 40 min; inhibition, % at 12.5 µM
Casp3 select: selectivity test for SENP inhibitors: human caspase-3 inhibition; 6,200 tested, 60% active; shares compounds with SENP7 inh; inhibition, % at 12.5 µM; AID 488918; purified caspase-3, Z-DEVD-aminoluciferin luminescence, 60 min;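 active means mean inhibition above about 50%, limit read from the data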;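 further: plate controls were enzyme with DMSO for no effect and wells without caspase-3 for full effect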
Luc interf: interferes with luciferase luminescence in SENP counter-screen; shares compounds with SENP7 inh; Pre-incubated SENP8/Z-RLRGG-aminoluciferin, luciferase luminescence interference; inhibition, % at 12.5 µM; 6,200 tested, 39% active; AID 488919;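 active means mean inhibition above about 50% when retested at one dose, limit read from the data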;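 further: plate controls were DMSO wells with completed reaction for no effect and substrate without enzyme for full effect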
The depositor's hits bear a star; i = inactive; x = no result shown.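 How the source made its calls, unless noted: active means mean inhibition above about 50% in the one-dose retest (limit read from the data); inactive means the rest.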

SMILES	SENP8 block-1	SENP1 inh	SENP7 inh	SENP6 block	SENP8 block-2	SENP8 conf	SENP6 conf	SENP7 conf	Casp3 select	Luc interf
Cc1cccc(NC(=O)CSCC(=O)N(C)Cc2c(F)cccc2Cl)c1	11	1	-6	-11	9	x	x	x	x	x
Cc1ccc(-c2csc(NC(=O)c3ccc(F)cc3)c2C(=O)O)cc1	90*	3	58*	94*	-24	-2	91*	90*	89*	68*
O=c1c2c(nc3n1CCCCC3)sc1c(O)c(Br)ccc12	26	0	34	65*	6	59*	59*	87*	69*	14
CC(=Nc1ccc(C)c(C)c1)C1=C(O)CSC1=O	22	-23	9	54*	-18	58*	56*	82*	74*	64*
CN(C)/C=N/C(=S)Nc1ccc(Cl)c(Cl)c1	13	2	38	60*	18	62*	61*	85*	58*	9
c1ccc2c(c1)oc1c(-c3cccc4nccn34)cccc12	x	0	x	x	i	x	x	x	x	x
CC(C)(C)c1ccc2c(c1)C(=O)c1ccccc1C2=O	66*	3	96*	96*	19	-2	59*	82*	44	44
COc1ccc(Nc2nnc(-c3ccncc3)s2)cc1Cl	66*	-4	96*	73*	-276	30	24	44	54*	6
O=C1c2ccccc2S(=O)(=O)c2cc(N3CCC4(CC3)OCCO4)ccc21	10	x	7	7	x	x	x	x	x	x
COc1cccc(NC(=O)Nc2cccc(C(=O)O)c2)c1	90*	3	93*	7	0	95*	95*	101*	90*	94*
CCNC(=O)CC1C(=O)N(CC)C(=S)N1NC(=O)c1cccnc1 (stereo not given)	-5	2	6	21	6	x	x	x	x	x
CCSc1nnc(NC(=O)c2cccnc2)s1	0	0	16	11	10	x	x	x	x	x
Cc1cc(C(=O)COC(=O)c2ccc(Cl)c(S(N)(=O)=O)c2)c(C)n1CC1CCCO1 (stereo not given)	7	-1	-4	-5	13	x	x	x	x	x
Cc1cc(C(=O)COC(=O)c2ccccc2O)c(C)n1CC1CCCO1 (stereo not given)	95*	1	97*	97*	-21	98*	99*	102*	88*	56*
CC(=O)Nc1ccc(NC(=O)C2CC(=O)N(c3ccccc3Cl)C2)cc1 (stereo not given)	-6	2	2	-4	-1	x	x	x	x	x
CCOc1ccc(NC(=O)Nc2ccc(NC(C)=O)cc2)cc1	-2	2	2	-8	9	x	x	x	x	x
CSc1nccc(N/N=C/c2ccccc2)n1	53*	-1	74*	64*	11	43	45	81*	69*	3
Oc1ccc(F)cc1-c1cc(-c2ccc3c(c2)OCCO3)n[nH]1	84*	0	75*	88*	11	88*	88*	100*	59*	57*
C=C(C)CN(CC)c1nc(N)c2c(N)nc3c(c2c1C#N)CC(=O)N3C12CC3CC(CC(C3)C1)C2	86*	-22	27	85*	-210	-10	-5	-10	-11	-7
CCN(CC)S(=O)(=O)c1ccc(N=Nc2c(N)[nH]c(=O)[nH]c2=O)cc1	20	1	26	52*	43*	15	11	14	37	2
CCCCC(=O)N(C)c1c(CC)nc2c(OCC=C(C)C)cccn12	x	-2	x	x	32	x	x	x	x	x
CSc1ccc(/C=C/C(=O)Nc2ccccc2)cc1	95*	-2	101*	85*	-88	69*	98*	102*	97*	7
Cc1ccccc1OCCNc1cc(N2CC(C)NC(C)C2)ccc1[N+](=O)[O-] (stereo not given)	-7	3	-4	-22	25	x	x	x	x	x
Cc1nn(-c2ccccc2Cl)c(Cl)c1/C=N/Nc1cccc(C(=O)O)c1	97*	3	95*	97*	-7	99*	101*	103*	91*	98*
S=C(Nc1ccc2nsnc2c1)N1CCCC1	57*	-23	54*	83*	-52	6	28	24	70*	67*
SMILES	SENP8 block-1	SENP1 inh	SENP7 inh	SENP6 block	SENP8 block-2	SENP8 conf	SENP6 conf	SENP7 conf	Casp3 select	Luc interf
O=C(Nc1ccc2c(c1)OCO2)c1ccccc1	41	0	55*	62*	11	50	47	81*	81*	61*
COc1cccc(NC(=O)Nc2nc(SC)ns2)c1	82*	1	77*	90*	20	76*	77*	96*	76*	86*
O=C(c1ccc(Cl)cc1)c1cnc(-c2ccc(Cl)cc2)s1	-14	0	-4	-4	30	x	x	x	x	x
Cc1nc(C)c(C(=O)N2CCCC(C(=O)c3cc(F)ccc3F)C2)s1 (stereo not given)	-9	0	1	0	3	x	x	x	x	x
COc1ccc(N2CCN(C(=O)COC(=O)CC(NC(N)=O)c3ccc(Cl)cc3)CC2)cc1 (stereo not given)	x	0	x	x	14	x	x	x	x	x
COC(=O)c1ccc(-c2nc3ccccc3[nH]2)cc1	85*	3	95*	88*	-427	93*	93*	100*	96*	91*
Cc1[nH][nH]c(=O)c1C(c1cc2c(cc1Br)OCO2)c1c(C)[nH][nH]c1=O	-4	2	-1	14	7	x	x	x	x	x
Cc1nn(-c2ccccc2)c(Cl)c1/C=N/NC(=O)c1[nH]ncc1Br	92*	-2	95*	92*	9	8	94*	102*	95*	20
CC(=O)Oc1ccc2occ(C(=O)c3ccccc3)c2c1	32	-1	31	32	8	x	x	x	x	x
O=C(N/N=C/C(Br)=C/c1ccccc1)c1ccccc1[N+](=O)[O-]	-2	4	3	11	7	x	x	x	x	x
Nc1nc(-c2nc3ccccc3[nH]2)cs1	6	-10	28	52*	-30	46	42	72*	78*	58*
O=C1NC(=O)C2(CCCc3c([N+](=O)[O-])cccc32)N1 (stereo not given)	x	-2	x	x	5	x	x	x	x	x

Source: PubChem (Sanford-Burnham Center for Chemical Genomics)
